Compounds with a hit are over-represented: about 2.6% of the library has one in this group of screens.
Rin1 Abl inh: inhibitors of Rin1-Abl protein binding, primary screen, biochemical, TR-FRET; inhibition, % at 7.35 µM; 360,000 tested, 0.4% active; AID 588664, 2011; in the data active = inhibition above about 5%, passing the limit was not always enough
GRK2 inh: compounds blocking aptamer binding on GRK2 – biochemical, human GRK2, bead flow cytometry, HTS, primary screen; Beta-adrenergic receptor kinase 1 (Homo sapiens), P25098; 330,000 tested, 0.59% active; FAM-aptamer displacement from GRK2; inhibition of aptamer binding, % at 10 µM;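 active = inhibition of aptamer binding above 40%, roughly 3 SD of noise, on plates passing a quality check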;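 note: median bead fluorescence of bound FAM aptamer so fluorescent compounds give negative values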
SKN-1 inh: suppressors of acrylamide-induced Pgst-4::GFP reporter in worms, primary screen, SKN-1 inhibitor project, whole organism, uHTS, GFP/RFP fluorescence ratio, strain VP596. 360,000 tested, 0.49% active. C. elegans VP596 Pgst-4::GFP/RFP ratio, 24 h. inhibition, % at 21.8 µM. AID 624304, 2012;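 active = interference check ratio from 0.5 to 1.5 plus GFP to RFP signal ratio inhibition reaching or exceeding a fixed threshold, cut at about 30% in these data, passing the limit was not always enough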
Myeloid diff MLP: induction of myeloid progenitor differentiation, primary screen, cell-based, flow cytometry, MLPCN library; ER-HoxA9 myeloid progenitors, lysozyme-GFP differentiation; calls only at 10 µM; 360,000 tested, 1% active; AID 624256, 2012;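 active = normalized GFP-positive differentiation at or above the plate's own cutoff, the solvent-only control mean plus 3 SD; inconclusive = no clear call, values can overlap the other calls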;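 note: cells exposed to compound for four days before flow analysis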
T cell modulator: modulators of CD8 T cell-vesicle binding, primary screen, mouse 2C CD8+ T cells, flow cytometry; 2C CD8+ T cell-vesicle binding; hits give low values; AID 2052, 2009; response (vesicle binding), % at 7 µM; 330,000 tested, 0.068% active;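 active = response, share of CD8 T cells binding vesicles, and their 90th percentile fluorescence all below set limits, cut at about 80% in these data, passing the limit was not always enough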;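 note: values below 100% mean blocked vesicle binding to the CD8+ T cells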
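incubation = binding step 1.5 h, 37 °C, antibody labelling 20 min, ice | test system = 2C mouse CD8+ T cells | read-out basis = percent CD8+ FL2 mean versus row control | controls = Peptide-free naked vesicles (low) and QL9 vesicles with 0.7% DMSO vehicle (high) | detection = flow cytometry of vesicle-bound cells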
Rce1 inhib: yeast Rce1p protease inhibitors, primary screen, biochemical, fluorescence, cell-free homogeneous. CAAX prenyl protease 2 (Saccharomyces cerevisiae (strain ATCC 204508 / S288c)), Q03530. yeast membranes, quenched prenylated peptide cleavage fluorescence. calls only. 290,000 tested, 0.27% active;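 active = fall in fluorescence gain of 50% or more versus controls, with final raw signal at or below 3038400; inconclusive = same 50% fall but final raw signal above 3038400; inactive = fall in fluorescence gain under 50%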;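 note: plate controls were neutral control wells for no effect and wells lacking membranes for full effect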
GRK2 CP1: GRK2 aptamer-displacing inhibitors, retest, confirmation, biochemical, cherry pick 1, bead flow cytometry; shares compounds with GRK2 inh; aptamer displacement, % at 10 µM; AID 504451, 2011; 2,000 tested, 4% active; bead-bound GRK2, FAM-aptamer displacement;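 active = aptamer displacement above 40%, near three times the noise of non-fluorescent compounds, on plates passing quality checks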;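 note: negative values mostly reflect intrinsic compound fluorescence rather than true enhancement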
FAM quench CP1: counter-screen for GRK2 aptamer inhibitors: fluorescent aptamer quenchers; AID 504580; shares compounds with GRK2 inh; 2,000 tested, under 10 active; fluorescence response (% of DMSO), % at 10 µM; Carboxyfluorescein RNA aptamer on beads, flow cytometry quenching; hits give low values;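 active = compounds that quench the bead-bound fluorescent RNA probe, cutting fluorescence to under half of the solvent control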;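 note: counterscreen run without GRK2 so only probe quenching by compound is measured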
GRK2 CP2: GRK2 aptamer-displacing inhibitors, hit retest, confirmation, biochemical, cherry pick 2, bead flow cytometry; shares compounds with GRK2 inh; bead-bound GRK2, FAM-aptamer displacement; inhibition of aptamer binding, % at 10 µM; 360 tested, under 10 active;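 active = inhibition of aptamer binding above 40%, about triple the noise seen with nonglowing compounds, on plates passing quality control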;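 note: negative values mostly come from compounds that fluoresce themselves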
FAM quench CP2: counter-screen for GRK2 binding hits: quenchers of fluorescent RNA aptamer. fluorescence response vs DMSO, % at 10 µM. AID 588494. shares compounds with GRK2 inh. 360 tested, under 10 active. carboxyfluorescein RNA aptamer beads, flow cytometry quenching; hits give low values;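 active = response vs DMSO under 50%, meaning signal dropped by over half, treated as fluorescence quencher; inconclusive = no clear call, values can overlap the other calls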;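 note: labelled aptamer on streptavidin beads without GRK2 as a quench counter-screen; 100% = bead fluorescence of DMSO wells and lower means quenching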
Numbers without * were called inactive; i = inactive; ? = inconclusive; nt = no result given.

SMILES	Rin1 Abl inh	GRK2 inh	SKN-1 inh	Myeloid diff MLP	T cell modulator	Rce1 inhib	GRK2 CP1	FAM quench CP1	others
COc1cccc(OC)c1C(=O)OCC(=O)NCC(C)C	3	96*	-11	i	358	i	-3	95
COCCNC(=O)c1cccc(OC2CCN(Cc3cccc(SC)c3)CC2)c1	-1	0	3	i	142	i	nt	nt
Cc1nn(-c2ccc(F)cc2)c(Cl)c1/C=C(\CC(=O)O)c1nc2ccccc2s1	-1	2	0	i	623	i	2	98
COc1ccc(NC(=O)C2=C(C)NC(=O)NC2c2cccc(OC)c2OC)c(OC)c1 (centres undefined)	-3	1	0	i	501	i	nt	nt
C#CCn1c(=O)cc(C)c2ccccc21	-3	47*	16	i	194	i	2	102
CCOC(=O)C1CCCN(S(=O)(=O)c2ccc(-c3cc(C)no3)s2)C1 (centres undefined)	-2	5	11	i	443	i	nt	nt
O=C(NC1CCCCC1)c1c2c(nc3ccccc13)CCC2	-2	2	4	i	374	i	nt	nt	GRK2 CP2=-1;FAM quench CP2=100
O=C(CNS(=O)(=O)c1ccc(Br)s1)N1CCN(c2ccc(F)cc2)CC1	2	0	5	i	323	i	nt	nt
COc1ccc(C(=O)O)cc1N1C(=O)Nc2ccccc2N1O	2	78*	4	i	267	i	0	100
O=C(CC1SC(N2CCCCC2)=NC1=O)Nc1cccc(C(=O)NCc2ccccc2)c1 (centres undefined)	2	3	9	i	432	nt	-1	99
COc1ccc2[nH]c3c(c2c1)CCN1C(=O)C(CC(=O)NC(C)(C)C)C[C@H](C(=O)N2CCCCC2)[C@@]31C (some centres undefined)	-1	0	-8	i	nt	nt	nt	nt
COc1ccc(-c2csc(Nc3ccc(S(N)(=O)=O)cc3)n2)cc1	-5	44*	-16	i	558	i	nt	nt	GRK2 CP2=-11;FAM quench CP2=100
Cc1sc2nc(SCC(=O)N3CCOCC3)[nH]c(=O)c2c1-c1ccccc1	2	93*	26	i	730	i	nt	nt	GRK2 CP2=4;FAM quench CP2=100
COc1ccccc1NC(=O)/C(=C\c1cccnc1)NC(=O)c1ccccc1	3	2	-7	i	464	nt	nt	nt
Cc1cccc(NC(=O)/C(C#N)=C/c2ccc[nH]2)c1C	1	1	0	i	331	i	nt	nt
COc1ccc(CN(C)C(=O)c2ccc(NC(=O)CC3SC(N4CCCC4)=NC3=O)cc2)c(OC)c1 (centres undefined)	2	54*	-5	i	200	i	0	96
CCNc1nc(NCC)n2c(SCC(=O)Nc3ccccc3OC(F)F)nnc2n1	2	22	10	i	438	nt	nt	nt	GRK2 CP2=-2;FAM quench CP2=101
COc1ccc(CCNCC(C)c2ccccc2)cc1 (centres undefined)	3	4	7	i	314	i	0	106

Assay outcomes from PubChem.
